Laboratory results taken from ChEMBL document CHEMBL1152300, “Ligand specificity of constitutive androstane receptor as probed by induced-fit docking and mutagenesis” (J Med Chem, 2008).

Legend:
[1] = molecular target: T1, Nuclear receptor subfamily 1 group I member 3 (Mus musculus, UniProt O35627, N175A); experiment: Decrease in mouse CAR N175A mutant activation expressed in HEK293 cells at 10 uM by mammalian one-hybrid assay; assay type: cell-based; conditions: read-out: Activity
In short: (§1)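 GAL4-DBD fused to mouse CAR LBD (residues 118-358), wild-type or point mutant, cotransfected with UASx4-tk-luc reporter and pCMVβ into HEK293 cells. Cells were exposed to final 1 µM, 2 µM or 10 µM test chemical, or 0.1% v/v DMSO, for 24 h after transfection. Luciferase was normalized to β-galactosidase and set against empty GAL4 vector (=1.0). Mean ± standard deviation, three independent experiments.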

[2] = molecular target: T1, Nuclear receptor subfamily 1 group I member 3; experiment: Enhancement of steroid receptor co-activator 1 binding to mouse CAR N175A mutant […] at 10 uM by yeast two-hybrid assay; assay type: cell-based
[3] = molecular target: T2, Nuclear receptor subfamily 1 group I member 3 (Mus musculus, UniProt O35627, L212A); experiment: Effect on steroid receptor co-activator 1 binding to mouse CAR L212A mutant […] at 10 uM by yeast two-hybrid assay; assay type: cell-based; conditions: read-out: Activity
In short: (§2)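 Yeast two-hybrid assay. Yeast co-expressing wild-type or mutant mouse CAR LBD and the SRC-1 partner were selected on SD plates lacking leucine and tryptophan. Random colonies were pooled and amplified, then treated with DMSO or test chemical for 3.5 h. β-galactosidase activity was normalized to cell density and set relative to wild-type mCAR + SRC-1 with DMSO (=100). Mean ± standard deviation of two determinations, each in triplicate.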

[4] = molecular target: T3, Nuclear receptor subfamily 1 group I member 3 (Mus musculus, UniProt O35627, L253F); experiment: Effect on nuclear co-repressor receptor binding to mouse CAR L253F mutant […] at 10 uM by yeast two-hybrid assay; assay type: cell-based; conditions: read-out: Activity
In short: (§3)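 Yeast expressing wild-type or mutant mouse CAR LBD plus NCoR, selected on SD plates lacking leucine and tryptophan. Pooled colonies treated with DMSO or compound for 3.5 h. β-Galactosidase activity normalized to cell density. Reference is 10 µM androstenol (=100). Mean ± SD of two independent determinations, each in triplicate.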

[5] = molecular target: Nuclear receptor subfamily 1 group I member 3 (Mus musculus, UniProt O35627, Y336A); experiment: Decrease in steroid receptor coactivator 1 binding to mouse CAR Y336A mutant […] at 10 uM by yeast two-hybrid assay; assay type: cell-based; conditions: read-out: Activity
In short: as §3, with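 “SRC-1,” for “NCoR,”, “wild-type CAR + SRC-1 with DMSO” for “10 µM androstenol”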

[6] = molecular target: T4, Nuclear receptor subfamily 1 group I member 3 (Mus musculus, UniProt O35627); experiment: Activation of mouse CAR; in short: as §1
T4 sequence (O35627 whole entry): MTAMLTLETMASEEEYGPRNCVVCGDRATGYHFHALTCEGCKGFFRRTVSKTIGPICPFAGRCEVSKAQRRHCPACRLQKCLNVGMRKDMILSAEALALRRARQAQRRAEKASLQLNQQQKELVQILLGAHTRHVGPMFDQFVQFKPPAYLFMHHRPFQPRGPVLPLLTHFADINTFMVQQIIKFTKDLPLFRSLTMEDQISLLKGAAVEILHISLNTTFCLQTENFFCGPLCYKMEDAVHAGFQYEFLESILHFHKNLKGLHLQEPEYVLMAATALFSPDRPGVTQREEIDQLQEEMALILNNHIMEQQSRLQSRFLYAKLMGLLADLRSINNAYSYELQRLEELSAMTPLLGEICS

[7] = molecular target: T5, Nuclear receptor subfamily 1 group I member 3 (Mus musculus, UniProt O35627, H213A); conditions: HEK293, mouse, read-out: Activity
[8] = molecular target: T6, Nuclear receptor subfamily 1 group I member 3 (Mus musculus, UniProt O35627, T350M); conditions: HEK293, mouse, read-out: Activity
[9] = molecular target: T7, Nuclear receptor subfamily 1 group I member 3 (Mus musculus, UniProt O35627, F171L); conditions: HEK293, mouse
[10] = molecular target: T6, Nuclear receptor subfamily 1 group I member 3; conditions: HEK293, mouse
[11] = molecular target: T7, Nuclear receptor subfamily 1 group I member 3; experiment: Decrease in nuclear co-repressor receptor binding to mouse CAR F171L mutant […] at 10 uM by yeast two-hybrid assay; assay type: cell-based; design: scale not given: the % may be the effect or the level left; in short: as §3
[12] = molecular target: T7, Nuclear receptor subfamily 1 group I member 3; experiment: Enhancement of steroid receptor coactivator 1 binding to mouse CAR F171L mutant […] at 10 uM by yeast two-hybrid assay; assay type: cell-based; in short: as §2
[13] = molecular target: T2, Nuclear receptor subfamily 1 group I member 3; experiment: Decrease in nuclear co-repressor receptor binding to mouse CAR L212A mutant […] at 10 uM by yeast two-hybrid assay; assay type: cell-based; design: scale not given: the % may be the effect or the level left
[14] = molecular target: T8, mouse CAR (NR1I3), wild type (Mus musculus, UniProt O35627); experiment: Activation of wild type mouse CAR expressed in HEK293 cells at 1 uM by mammalian one-hybrid assay; assay type: cell-based; conditions: HEK293 cells expressing wild type mouse CAR, read-out: FC
T8 sequence (O35627 whole entry): T4 sequence (O35627 whole entry)
In short: (§4)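 GAL4 DBD fused to mouse CAR LBD (residues 118-358), wild type or point mutant, cotransfected with UASx4-tk-luc reporter and pCMVβ into HEK293 cells. Cells cultured with DMSO (0.1% v/v) or compound (final 1, 2 or 10 µM). Lysed 24 h post-transfection. Luciferase normalized to β-galactosidase, expressed relative to empty GAL4 vector (=1.0). Mean ± SD, three independent experiments.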

[15] = molecular target: T8, mouse CAR (NR1I3), wild type; experiment: Activation of wild type mouse CAR expressed in HEK293 cells at 10 uM by mammalian one-hybrid assay; assay type: cell-based; conditions: HEK293 cells expressing wild type mouse CAR, read-out: FC; in short: as §4
[16] = molecular target: Nuclear receptor subfamily 1 group I member 3 (Mus musculus, UniProt O35627, S251L); conditions: HEK293, mouse, read-out: Activity
[17] = molecular target: Nuclear receptor subfamily 1 group I member 3 (Mus musculus, UniProt O35627, T350A); conditions: HEK293, mouse, read-out: Activity
[18] = molecular target: T3, Nuclear receptor subfamily 1 group I member 3; conditions: HEK293, mouse, read-out: Activity
[19] = molecular target: T7, Nuclear receptor subfamily 1 group I member 3; experiment: Decrease in mouse CAR F171L mutant activation expressed in HEK293 cells at 10 uM by mammalian one-hybrid assay; assay type: cell-based; conditions: read-out: Activity; in short: as §4
[20] = molecular target: T5, Nuclear receptor subfamily 1 group I member 3; conditions: HEK293, mouse, read-out: Activity; remark: listed apart in the source
[21] = molecular target: T4, Nuclear receptor subfamily 1 group I member 3; experiment: Activation of wild type mouse CAR expressed in HEK293 cells at 2 uM by mammalian one-hybrid assay; assay type: cell-based; conditions: hek293, 2 µM; in short: as §1

T6 sequence (O35627 whole entry T350M): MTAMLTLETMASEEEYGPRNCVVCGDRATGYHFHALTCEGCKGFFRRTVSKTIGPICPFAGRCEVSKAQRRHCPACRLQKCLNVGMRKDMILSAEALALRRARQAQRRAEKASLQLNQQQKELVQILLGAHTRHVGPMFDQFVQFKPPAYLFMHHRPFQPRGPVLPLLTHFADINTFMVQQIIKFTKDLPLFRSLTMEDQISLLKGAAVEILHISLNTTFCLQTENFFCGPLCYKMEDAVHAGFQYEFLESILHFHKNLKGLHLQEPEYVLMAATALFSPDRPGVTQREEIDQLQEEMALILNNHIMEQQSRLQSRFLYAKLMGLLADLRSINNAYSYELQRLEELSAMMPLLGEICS
T3 sequence (O35627 whole entry L253F, the tested form may be a part): as the sequence (O35627 whole entry T350M) above, with L253F, M350T counted along it
T1 sequence (O35627 whole entry N175A, the tested form may be a part): as the sequence (O35627 whole entry T350M) above, with N175A, M350T counted along it
T5 sequence (O35627 whole entry H213A): as the sequence (O35627 whole entry T350M) above, with H213A, M350T counted along it
T2 sequence (O35627 whole entry L212A, the tested form may be a part): as the sequence (O35627 whole entry T350M) above, with L212A, M350T counted along it
T7 sequence (O35627 whole entry F171L): as the sequence (O35627 whole entry T350M) above, with F171L, M350T counted along it
Sequence of Nuclear receptor subfamily 1 group I member 3 (Mus musculus, UniProt O35627, T350A) (O35627 whole entry T350A): as the sequence (O35627 whole entry T350M) above, with M350A counted along it
Sequence of Nuclear receptor subfamily 1 group I member 3 (Mus musculus, UniProt O35627, S251L) (O35627 whole entry S251L): as the sequence (O35627 whole entry T350M) above, with S251L, M350T counted along it
Sequence of Nuclear receptor subfamily 1 group I member 3 (Mus musculus, UniProt O35627, Y336A) (O35627 whole entry Y336A): as the sequence (O35627 whole entry T350M) above, with Y336A, M350T counted along it

SMILES	inhibition at 10 µM [1] [%]	Activity [2]	Activity [6]	inhibition at 10 µM [7] [%]	inhibition at 10 µM [8] [%]	activity at 10 µM [3] [%]	activity at 10 µM [4] [%]	inhibition at 10 µM [5] [%]	activity at 10 µM [9] [%]	activity at 10 µM [10] [%]	Activity [11]	Activity [12]	Activity [13]	fold induction at 1 µM [14]	fold induction at 10 µM [15]	inhibition at 10 µM [16] [%]	inhibition at 10 µM [17] [%]	inhibition at 10 µM [18] [%]	inhibition at 10 µM [19] [%]	inhibition at 10 µM [20] [%]	further results
Clc1cnc(Oc2ccc(Oc3ncc(Cl)cc3Cl)cc2)c(Cl)c1	–	–	–	–	–	–	–	–	–	–	–	–	–	2	2	–	–	–	–	–	–
C[C@]12CC[C@@H](O)C[C@@H]1CC[C@@H]1[C@@H]2CC[C@]2(C)C=CC[C@@H]12 [ANDROSTENOL]	–	> 150%	–	–	–	< 50	–	–	< 50	< 50	>= 50%	–	>= 50%	–	–	–	–	≥ 50	< 50	≥ 50	–
Clc1ccccc1C(c1ccccc1)(c1ccccc1)n1ccnc1 [CLOTRIMAZOLE]	–	–	–	–	–	–	–	–	–	–	–	–	–	–	–	–	–	–	–	–	Activity [21]: 40%
COc1ccc(C(c2ccc(OC)cc2)C(Cl)(Cl)Cl)cc1 [METHOXYCHLOR]	–	–	–	–	–	–	< 50	≥ 50	–	< 50	–	>= 50%	>= 50%	–	–	< 50	50	–	< 50	≥ 50	Activity [21]: 40%

Further lines, with some results ahead:

inhibition at 10 µM [1] [%]	Activity [2]	Activity [6]	inhibition at 10 µM [7] [%]	inhibition at 10 µM [8] [%]	SMILES	activity at 10 µM [3] [%]	activity at 10 µM [4] [%]	inhibition at 10 µM [5] [%]	activity at 10 µM [9] [%]	activity at 10 µM [10] [%]	Activity [11]	Activity [12]	Activity [13]	fold induction at 1 µM [14]	fold induction at 10 µM [15]	inhibition at 10 µM [16] [%]	inhibition at 10 µM [17] [%]	inhibition at 10 µM [18] [%]	inhibition at 10 µM [19] [%]	inhibition at 10 µM [20] [%]	further results
< 50	>= 50%	Active	50	50	COc1ccc(C(=O)CCCc2ccccc2)cc1	< 50	< 50	≥ 50	< 50	< 50	–	–	–	–	–	–	–	–	–	–	–
50	> 150%	Active	50	< 50	COc1ccccc1CC(CC(=O)Cc1ccccc1)OC (stereo not given)	–	–	–	–	–	>= 50%	> 50%	>= 50%	2	2	< 50	50	≥ 50	–	–	–
